Entries after “also recorded” stand apart in the source; their conditions may differ.
Assays:
[1] = biological target: T1, WT GPR55 (Homo sapiens, UniProt Q9Y2T6); assay: SRE luciferase assay, WT GPR55; format: cell-based
[2] = biological target: T2, GPR55 Y3.32F (Homo sapiens, UniProt Q9Y2T6, Y101F); assay: SRE luciferase assay, Y3.32F mutant; format: cell-based
In short: (§1)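 HA-tagged human GPR55 (WT or sequence-confirmed site-directed mutant, pcDNA3) co-transfected by lipofection with pGL4.33 luc2P/SRE reporter into HEK293 cells; 60,000 cells/well, switched to 1% FBS/DMEM after 5 h, overnight. Agonist test compounds (10 mM DMSO stocks) added for 5 h in serum-free DMEM, 37°C. Cells lysed 10 min at room temperature, luciferin injected, luminescence read immediately (RLU). EC50 from sigmoidal nonlinear regression.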

[3] = biological target: T3, GPR55 Y3.32L (Homo sapiens, UniProt Q9Y2T6, Y101L); assay: SRE luciferase assay, Y3.32L mutant; format: cell-based
T3 sequence (Q9Y2T6 whole entry Y101L): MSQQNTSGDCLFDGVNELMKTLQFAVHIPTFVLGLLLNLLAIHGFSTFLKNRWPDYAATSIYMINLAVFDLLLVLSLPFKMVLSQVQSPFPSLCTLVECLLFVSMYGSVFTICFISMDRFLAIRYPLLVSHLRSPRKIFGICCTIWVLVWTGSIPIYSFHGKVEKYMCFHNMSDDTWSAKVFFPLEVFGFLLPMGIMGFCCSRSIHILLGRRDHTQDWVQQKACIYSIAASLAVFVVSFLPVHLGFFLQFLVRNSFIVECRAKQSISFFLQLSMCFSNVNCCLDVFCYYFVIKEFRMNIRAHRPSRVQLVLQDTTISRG
In short: as §1

[4] = biological target: T4, GPR55 F6.55A (Homo sapiens, UniProt Q9Y2T6, F246A); assay: SRE luciferase assay, F6.55A mutant; format: cell-based
T4 sequence (Q9Y2T6 whole entry F246A): as the sequence (Q9Y2T6 whole entry Y101L) above, with L101Y, F246A counted along it
In short: as §1

[5] = biological target: T5, GPR55 F6.55L (Homo sapiens, UniProt Q9Y2T6, F246L); assay: SRE luciferase assay, F6.55L mutant; format: cell-based
T5 sequence (Q9Y2T6 whole entry F246L): as the sequence (Q9Y2T6 whole entry Y101L) above, with L101Y, F246L counted along it
In short: as §1

[6] = biological target: GPR55 Q6.58M (Homo sapiens, UniProt Q9Y2T6, Q249M); assay: SRE luciferase assay, Q6.58M mutant; format: cell-based
Sequence of GPR55 Q6.58M (Q9Y2T6 whole entry Q249M): as the sequence (Q9Y2T6 whole entry Y101L) above, with L101Y, Q249M counted along it
In short: as §1

[7] = biological target: T6, GPR55 C(10)A (Homo sapiens, UniProt Q9Y2T6, C10A); assay: SRE luciferase assay, C; format: cell-based
T6 sequence (Q9Y2T6 whole entry C10A): as the sequence (Q9Y2T6 whole entry Y101L) above, with C10A, L101Y counted along it
In short: as §1

[8] = biological target: GPR55 H(170)F (Homo sapiens, UniProt Q9Y2T6, H170F); assay: SRE luciferase assay, H; format: cell-based
Sequence of GPR55 H(170)F (Q9Y2T6 whole entry H170F): as the sequence (Q9Y2T6 whole entry Y101L) above, with L101Y, H170F counted along it
In short: as §1

[9] = biological target: T7, GPR55 C(260)A (Homo sapiens, UniProt Q9Y2T6, C260A); assay: SRE luciferase assay, C; format: cell-based
T7 sequence (Q9Y2T6 whole entry C260A): as the sequence (Q9Y2T6 whole entry Y101L) above, with L101Y, C260A counted along it
In short: as §1

[10] = biological target: GPR55 Q7.36A (Homo sapiens, UniProt Q9Y2T6, Q271A); assay: SRE luciferase assay, Q7.36A mutant; format: cell-based
Sequence of GPR55 Q7.36A (Q9Y2T6 whole entry Q271A): as the sequence (Q9Y2T6 whole entry Y101L) above, with L101Y, Q271A counted along it
In short: as §1

[11] = biological target: GPR55 Q7.36N (Homo sapiens, UniProt Q9Y2T6, Q271N); assay: SRE luciferase assay, Q7.36N mutant; format: cell-based
Sequence of GPR55 Q7.36N (Q9Y2T6 whole entry Q271N): as the sequence (Q9Y2T6 whole entry Y101L) above, with L101Y, Q271N counted along it
In short: as §1

[12] = biological target: T8, GPR55 M3.36A (Homo sapiens, UniProt Q9Y2T6, M105A); assay: SRE luciferase assay, M3.36A mutant; format: cell-based
T8 sequence (Q9Y2T6 whole entry M105A): as the sequence (Q9Y2T6 whole entry Y101L) above, with L101Y, M105A counted along it
In short: as §1

[13] = biological target: T9, GPR55 F6.48A (Homo sapiens, UniProt Q9Y2T6, F239A); assay: SRE luciferase assay, F6.48A mutant; format: cell-based
T9 sequence (Q9Y2T6 whole entry F239A): as the sequence (Q9Y2T6 whole entry Y101L) above, with L101Y, F239A counted along it
In short: as §1

[14] = biological target: T10, GPR55 K2.60A (Homo sapiens, UniProt Q9Y2T6, K80A); assay: SRE luciferase assay, K2.60A mutant; format: cell-based
T10 sequence (Q9Y2T6 whole entry K80A): as the sequence (Q9Y2T6 whole entry Y101L) above, with K80A, L101Y counted along it
In short: as §1

[15] = biological target: T11, GPR55 E3.29A (Homo sapiens, UniProt Q9Y2T6, E98A); assay: SRE luciferase assay, E3.29A mutant; format: cell-based
T11 sequence (Q9Y2T6 whole entry E98A): as the sequence (Q9Y2T6 whole entry Y101L) above, with E98A, L101Y counted along it
In short: as §1

[16] = biological target: T12, GPR55 E3.29L (Homo sapiens, UniProt Q9Y2T6, E98L); assay: SRE luciferase assay, E3.29L mutant; format: cell-based
T12 sequence (Q9Y2T6 whole entry E98L): as the sequence (Q9Y2T6 whole entry Y101L) above, with E98L, L101Y counted along it
In short: as §1

[17] = biological target: T1, WT GPR55; assay: SRF luciferase assay, WT GPR55; format: cell-based
[18] = biological target: T2, GPR55 Y3.32F; assay: SRF luciferase assay, Y3.32F mutant; format: cell-based
[19] = biological target: T3, GPR55 Y3.32L; assay: SRF luciferase assay, Y3.32L mutant; format: cell-based
[20] = biological target: T4, GPR55 F6.55A; assay: SRF luciferase assay, F6.55A mutant; format: cell-based
[21] = biological target: T5, GPR55 F6.55L; assay: SRF luciferase assay, F6.55L mutant; format: cell-based
[22] = biological target: T6, GPR55 C(10)A; assay: SRF luciferase assay, C; format: cell-based
[23] = biological target: T7, GPR55 C(260)A; assay: SRF luciferase assay, C; format: cell-based
[24] = biological target: T8, GPR55 M3.36A; assay: SRF luciferase assay, M3.36A mutant; format: cell-based
[25] = biological target: T9, GPR55 F6.48A; assay: SRF luciferase assay, F6.48A mutant; format: cell-based
[26] = biological target: T10, GPR55 K2.60A; assay: SRF luciferase assay, K2.60A mutant; format: cell-based
[27] = biological target: T11, GPR55 E3.29A; assay: SRF luciferase assay, E3.29A mutant; format: cell-based
[28] = biological target: T12, GPR55 E3.29L; assay: SRF luciferase assay, E3.29L mutant; format: cell-based
[29] = system: GPR55; conditions: agonist screen of the NIH library; cited from earlier work

T2 sequence (Q9Y2T6 whole entry Y101F): as the sequence (Q9Y2T6 whole entry Y101L) above, with L101F counted along it
T1 sequence (Q9Y2T6 whole entry): as the sequence (Q9Y2T6 whole entry Y101L) above, with L101Y counted along it

Cc1cccc(N2CCN(C(=O)c3cc(S(=O)(=O)N(C)C)ccc3N3CCCC3)CC2)c1C [ML184, 3-[4-(2,3-dimethylphenyl)piperazine-1-carbonyl]-N,N-dimethyl-4-pyrrolidin-1-ylbenzenesulfonamide]
EC50 [1]: 56 nM
EC50 [2]: 1660 nM
SRE response compared with WT (in words) ([2]; Y3.32F): right shifted SRE response curves
Fold/WT, SRE EC50 ([2]; Y3.32F vs WT): 30 fold
EC50 [3]: 9510 nM
SRE response compared with WT (in words) ([3]; Y3.32L): right shifted SRE response curves
Fold/WT, SRE EC50 ([3]; Y3.32L vs WT): 170 fold
EC50 [4]: 840 nM
SRE response compared with WT (in words) ([4]; F6.55A): right shifted curves
Fold/WT, SRE EC50 ([4]; F6.55A vs WT): 15 fold
EC50 [5]: 5130 nM
SRE response compared with WT (in words) ([5]; F6.55L): right shifted curves
Fold/WT, SRE EC50 ([5]; F6.55L vs WT): 92 fold
EC50 [6]: 72 nM
SRE response compared with WT (in words) ([6]; Q6.58M): retained WT signalling; also recorded: almost identical to that of WT
Fold/WT, SRE EC50 ([6]; Q6.58M vs WT): 1 fold
EC50 [7]: 635 nM
Fold/WT, SRE EC50 ([7]; C(10)A vs WT): 11 fold
EC50 [8]: 341 nM
SRE response compared with WT (in words) ([8]; H(170)F): slight difference from that of WT
Fold/WT, SRE EC50 ([8]; H(170)F vs WT): 6 fold
EC50 [9]: 657 nM
Fold/WT, SRE EC50 ([9]; C(260)A vs WT): 12 fold
EC50 [10]: 230 nM
SRE response compared with WT (in words) ([10]; Q7.36A): retains WT signalling
Fold/WT, SRE EC50 ([10]; Q7.36A vs WT): 4 fold
EC50 [11]: 154 nM
SRE response compared with WT (in words) ([11]; Q7.36N): retains WT signalling
Fold/WT, SRE EC50 ([11]; Q7.36N vs WT): 3 fold
EC50 [12]: 900 nM
SRE response compared with WT (in words) ([12]; M3.36A): SRE induction comparable to wild-type; also recorded: increased EC50 values
Fold/WT, SRE EC50 ([12]; M3.36A vs WT): 16 fold
EC50 [13]: 514 nM
SRE response compared with WT (in words) ([13]; F6.48A): SRE induction comparable to wild-type; also recorded: increased EC50 values
Fold/WT, SRE EC50 ([13]; F6.48A vs WT): 9 fold
SRE response compared with WT (in words) [14]: complete loss of signalling; also recorded: did not show any response
EC50, SRE response ([14]; transfected HEK293, n ≥ 3): NO response
EC50 [15]: > 30000 nM
SRE response compared with WT (in words) ([15]; E3.29A): profound reduction of receptor signalling; also recorded: very little responses
EC50 [16]: > 30000 nM
SRE response compared with WT (in words) ([16]; E3.29L): profound reduction of receptor signalling; also recorded: very little responses
EC50 [17]: 33 nM
EC50 [18]: 851 nM
SRF response compared with WT (in words) ([18]; Y3.32F): right shifted curves
Fold/WT, SRF EC50 ([18]; Y3.32F vs WT): 26 fold
EC50 [19]: 864000 nM
SRF response compared with WT (in words) ([19]; Y3.32L): right shifted curves
Fold/WT, SRF EC50 ([19]; Y3.32L vs WT): 26182 fold
EC50 [20]: 550 nM
SRF response compared with WT (in words) ([20]; F6.55A): higher EC50 values than WT
Fold/WT, SRF EC50 ([20]; F6.55A vs WT): 17 fold
EC50 [21]: 10500 nM
SRF response compared with WT (in words) ([21]; F6.55L): higher EC50 values than WT
Fold/WT, SRF EC50 ([21]; F6.55L vs WT): 318 fold
EC50 [22]: 554 nM
SRF response compared with WT (in words) ([22]; C(10)A): less response than WT
Fold/WT, SRF EC50 ([22]; C(10)A vs WT): 17 fold
EC50 [23]: 363 nM
SRF response compared with WT (in words) ([23]; C(260)A): less response than WT
Fold/WT, SRF EC50 ([23]; C(260)A vs WT): 11 fold
EC50 [24]: 2040 nM
SRF response compared with WT (in words) ([24]; M3.36A): reduced responses
Fold/WT, SRF EC50 ([24]; M3.36A vs WT): 62 fold
EC50 [25]: 335 nM
SRF response compared with WT (in words) ([25]; F6.48A): reduced responses
Fold/WT, SRF EC50 ([25]; F6.48A vs WT): 10 fold
SRF response compared with WT (in words) [26]: not able to induce any response; also recorded: complete loss of signalling
EC50, SRF response ([26]; transfected HEK293, n ≥ 3): NO response
EC50 [27]: > 30000 nM
SRF response compared with WT (in words) ([27]; E3.29A): reduced responses
EC50 [28]: > 30000 nM
SRF response compared with WT (in words) ([28]; E3.29L): reduced responses
EC50 [29]: 263 nM

Reference: PMC5338039 (Biochemistry, 2017)
